Measurements published in publication PMC5131535 (ACS chemical neuroscience, 2016).
pIC50: −log10 of the molar value. Values joined by “and” are separate entries in the source; they are usually repeats but may differ in a detail not shown here. Equal values may be shown once.

Assays:
[1] = target: Kir7.1-WT-A150S (Homo sapiens, UniProt O60928, A150S); assay: Whole-cell patch clamp, Kir7.1-WT-A150S mutant; type: cell-based; settings: -120 mV
In short: (§1)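 Human Kir7.1 (WT or mutant) was transiently co-transfected with EGFP into HEK-293T cells, which were replated next day on poly-L-lysine coverslips. Whole-cell clamp used bath 5 mM KCl, pH 7.4, and pipette 135 mM KCl, pH 7.3. Cells were held at −75 mV, stepped 500 ms to −120 mV, then ramped to 120 mV, every 5 s. Increasing test-compound doses were superfused, then BaCl₂ block; current read at −120 mV; variable-slope Hill fit, mean of n = 5.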

[2] = target: Kir7.1 pore mutants (Homo sapiens, UniProt O60928, A161S); type: cell-based; settings: 3 µM, -120 mV
Chain of Kir7.1 pore mutants (Homo sapiens, UniProt O60928, A161S) (O60928 whole entry A161S): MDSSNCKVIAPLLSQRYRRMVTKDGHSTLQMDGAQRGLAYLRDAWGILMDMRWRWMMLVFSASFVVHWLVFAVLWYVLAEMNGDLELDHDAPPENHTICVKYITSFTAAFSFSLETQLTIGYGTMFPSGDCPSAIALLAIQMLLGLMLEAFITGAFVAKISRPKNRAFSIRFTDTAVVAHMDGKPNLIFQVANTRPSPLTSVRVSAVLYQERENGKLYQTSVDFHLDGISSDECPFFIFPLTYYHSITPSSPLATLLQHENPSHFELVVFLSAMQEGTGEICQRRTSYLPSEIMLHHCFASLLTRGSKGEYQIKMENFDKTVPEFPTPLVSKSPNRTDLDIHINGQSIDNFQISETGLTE
In short: (§2)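 Single pore-lining residues were mutated on a WT or M125R Kir7.1 background and expressed transiently with EGFP in HEK-293T cells. The whole-cell step-ramp protocol from a −75 mV holding potential was used, with test compound at 3 µM. Read-out was % inhibition of current at −120 mV, mean ± SEM, tested against the respective parent channel (P < 0.05).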

[3] = target: Kir7.1 pore mutants (Homo sapiens, UniProt O60928, T153C); type: cell-based; settings: 3 µM, -120 mV
Chain of Kir7.1 pore mutants (Homo sapiens, UniProt O60928, T153C) (O60928 whole entry T153C): as the sequence (O60928 whole entry A161S) above, with T153C, S161A counted along it
In short: as §2

[4] = target: Kir7.1 pore mutants (Homo sapiens, UniProt O60928, L146V); type: cell-based; settings: 3 µM, -120 mV
Chain of Kir7.1 pore mutants (Homo sapiens, UniProt O60928, L146V) (O60928 whole entry L146V): as the sequence (O60928 whole entry A161S) above, with L146V, S161A counted along it
In short: as §2

[5] = target: Kir7.1 E149Q/M125R (Homo sapiens, UniProt O60928, E149Q/M125R); assay: Whole-cell patch clamp, Kir7.1 E149Q/M125R mutant; type: cell-based; settings: -120 mV
Chain of Kir7.1 E149Q/M125R (O60928 whole entry M125R/E149Q): as the sequence (O60928 whole entry A161S) above, with M125R, E149Q, S161A counted along it
In short: as §1

[6] = plasma
[7] = target: Sigma σ1 receptor (Homo sapiens, UniProt Q99720); assay: Lead Profiling Screen; type: binding; settings: significant interaction
Chain of Sigma σ1 receptor (Q99720 whole entry): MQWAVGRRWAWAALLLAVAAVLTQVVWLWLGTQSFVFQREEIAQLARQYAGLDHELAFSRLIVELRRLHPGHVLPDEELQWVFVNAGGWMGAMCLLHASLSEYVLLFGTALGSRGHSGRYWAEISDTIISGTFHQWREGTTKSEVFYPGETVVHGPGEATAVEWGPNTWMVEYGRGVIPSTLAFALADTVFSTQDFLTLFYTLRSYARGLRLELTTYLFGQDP

[8] = target: Norepinephrine receptor (Homo sapiens, UniProt P23975); assay: Lead Profiling Screen; type: binding; settings: significant interaction
Chain of Norepinephrine receptor (P23975 whole entry): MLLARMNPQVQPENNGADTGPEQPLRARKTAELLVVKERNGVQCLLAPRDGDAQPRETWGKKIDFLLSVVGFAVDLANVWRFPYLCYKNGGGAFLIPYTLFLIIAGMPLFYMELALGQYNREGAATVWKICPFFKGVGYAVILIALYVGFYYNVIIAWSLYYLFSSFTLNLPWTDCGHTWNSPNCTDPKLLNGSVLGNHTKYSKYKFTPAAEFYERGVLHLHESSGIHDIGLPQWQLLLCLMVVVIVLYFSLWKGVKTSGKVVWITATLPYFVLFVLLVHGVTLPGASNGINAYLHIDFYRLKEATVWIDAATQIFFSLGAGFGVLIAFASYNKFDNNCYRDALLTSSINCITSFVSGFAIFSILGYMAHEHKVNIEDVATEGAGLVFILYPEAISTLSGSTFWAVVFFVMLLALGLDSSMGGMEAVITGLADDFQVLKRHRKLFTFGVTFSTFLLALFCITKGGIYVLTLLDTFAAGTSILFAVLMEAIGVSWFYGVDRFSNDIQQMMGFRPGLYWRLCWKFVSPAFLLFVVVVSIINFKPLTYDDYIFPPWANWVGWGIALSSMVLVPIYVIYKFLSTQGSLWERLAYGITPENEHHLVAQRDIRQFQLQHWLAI

Chain of Kir7.1-WT-A150S (O60928 whole entry A150S, the tested form may be a part): as the sequence (O60928 whole entry A161S) above, with A150S, S161A counted along it

Radioligand displacement, Sigma σ1 receptor [7] [%]	Radioligand displacement, Norepinephrine receptor [8] [%]	SMILES	Effect of mutation A150S on inhibition ([1]; 3 µM)	pIC50 ([1]; read-out: Kir7.1-WT-A150S IC50, patch clamp)	Effect of mutation A161S on Kir7.1 inhibition [2]	Effect of mutation T153C/WT on channel inhibition [3]	Effect of mutation L146V on Kir7.1 inhibition [4]	Effect of mutation E149Q/M125R on sensitivity ([5]; 3 µM)	pIC50 ([5]; read-out: Kir7.1-M125R-E149Q IC50, patch clamp)	PPB (%Fu) Mouse [6] [%]
		Oc1c(CN2CCC(Cc3ccccc3)CC2)cc(Cl)c2cccnc12 [VU714]	partial loss of inhibition	5.16 and ~5.15	no effect	increased channel inhibition	no effect	partial, albeit significant (P<0.05), loss of sensitivity	4.74 and ~4.74	0.7
> 50	> 50	CC(C)OC(=O)NC1CCN(Cc2cc(Cl)c3cccnc3c2O)CC1 [Compound 19, iso-Propyl (1-((5-chloro-8-hydroxyquinolin-7-yl)methyl)piperidin-4-yl)carbamate]								
